Assay results pooled from the literature.
Compare with care: the assays were run in different laboratories.
IRAK4: Interleukin-1 receptor-associated kinase 4 (IRAK4, Homo sapiens, UniProt Q9NWZ3)
P2RY14: P2Y purinoceptor 14 (P2RY14, Homo sapiens, UniProt Q15391)
CYP2D6: Cytochrome P450 2D6 (CYP2D6, Homo sapiens, UniProt P10635)
TGFBR1: TGF-beta receptor type-1 (TGFBR1, Homo sapiens, UniProt P36897)

| Compound | target | test | system | conditions | IC50 [nM] |
| --- | --- | --- | --- | --- | --- |
| O=C(NO)c1ccc(Cn2cnc3c(Nc4cccc([N+](=O)[O-])c4)ncnc32)cc1 | Histone deacetylase 3 (HDAC3, Homo sapiens, UniProt O15379) | enzyme activity, inhibitor, fluorescence |  |  | < 2 |
| OCc1ccc(Nc2ncc(Cl)c(Nc3ccccc3-c3ncc[nH]3)n2)cc1 | IRAK4 | enzyme activity, inhibitor, radiometric |  |  | 84.9 |
| CC(C)OC(=O)[C@H](Cc1c[nH]c2ccccc12)NC(=O)c1ccc2ncccc2c1 | P2RY14 | cAMP, antagonist |  |  | 10.6 |
| CS(=O)(=NC#N)c1ccccc1Nc1nc(Nc2ccnc(CO)c2)ncc1Cl (stereo not shown) | IRAK4 | enzyme activity, inhibitor, radiometric |  |  | 28.6 |
| CC(C)OC(=O)[C@H](Cc1c[nH]c2ccccc12)NC(=O)c1cccs1 | P2RY14 | cAMP, antagonist |  |  | 45.8 |
| C=CCC1c2ccc(OC)c(OC)c2CN2CCc3cc4c(cc3C12)OCO4 (stereo not shown) | P2X purinoceptor 7 (P2RX7, Homo sapiens, UniProt Q99572) | ion current, patch clamp |  |  | 470 |
| C=CCn1c(=O)c2cnc(Nc3ccc(N4CCN(C)CC4)cc3)nc2n1-c1ccc2c(n1)[C@@](O)(CC)CC2 | CYP2D6 | enzyme activity, inhibitor |  |  | 50000 |
| Cc1cc2c(cc1C)N[C@H](c1ccccc1)[C@@H](O)C(=O)N2 | Tyrosine-protein kinase JAK3 (JAK3, Homo sapiens, UniProt P52333) | enzyme activity, inhibitor, ELISA |  |  | 1150 |
| CNC(=O)c1ccccc1Nc1nc(Nc2ccc(CC(F)F)cc2)ncc1Cl | IRAK4 | enzyme activity, inhibitor, radiometric |  |  | 74.8 |
| CN(C)C(=O)c1cc2cnc(Nc3ccc(-c4ccc5c(=O)cc(N6CCOCC6)oc5c4)cc3)nc2n1C1CCCC1 | CYP2D6 | enzyme activity, inhibitor, fluorescence |  | pH 8 | 4230 |
| Cc1ccc(OCC(=O)N[C@@H](Cc2c[nH]c3ccccc23)C(=O)OC(C)C)cc1 | CYP2D6 | enzyme activity, inhibitor | human, liver microsomes | 30 min | 27400 |
| Oc1ccccc1-c1n[nH]cc1-c1ccnc2ccccc12 | TGFBR1 | enzyme activity, inhibitor, radiometric |  |  | 7400 |
| O=C(O)c1cc(-c2ccc(-n3cc(CCOP(=O)(O)O)nn3)cc2)c2ccc(-c3ccc(C(F)(F)F)cc3)cc2c1 | P2RY14 | ligand displacement in cells, flow cytometry |  |  | 1340 |
| CC(C)OC(=O)[C@H](Cc1c[nH]c2ccccc12)NC(=O)COc1ccccc1 | P2RY14 | cAMP, antagonist |  |  | 4.4 |
| CS(=O)(=NC#N)c1ccccc1Nc1nc(Nc2ccc(CO)nc2)ncc1Cl (stereo not shown) | IRAK4 | enzyme activity, inhibitor, radiometric |  |  | 18.9 |
| CC(C)OC(=O)[C@H](Cc1c[nH]c2ccccc12)NC(=O)c1ccco1 | P2RY14 | cAMP, antagonist |  |  | 21.6 |
| Cn1cc(C2=C(c3cn(CCCSC(=N)N)c4ccccc34)C(=O)NC2=O)c2ccccc21 | Homeodomain-interacting protein kinase 1 (HIPK1, Homo sapiens, UniProt Q86Z02) | enzyme activity, inhibitor |  |  | 2900 |
| O=C(O)c1cc(-c2ccc(-c3ccncc3)cc2)c2ccc(-c3ccc(C(F)(F)F)cc3)cc2c1 | P2RY14 | ligand displacement in cells, flow cytometry |  |  | 40.8 |
| CNS(=O)(=O)c1ccccc1Nc1nc(Nc2ccc(CO)nc2)ncc1Cl | IRAK4 | enzyme activity, inhibitor, radiometric |  |  | 12.6 |
| O=C(O)c1cc(-c2ccc(-n3ccnn3)cc2)cc(-n2cc(-c3ccc(C(F)(F)F)cc3)nn2)c1 | P2RY14 | ligand displacement in cells, flow cytometry |  |  | 2030 |
| CNC(=O)c1ccccc1Nc1nc(Nc2ccnc(CO)c2)ncc1Cl | IRAK4 | enzyme activity, inhibitor, radiometric |  |  | 11.5 |
| O=C(O)c1cc(-c2ccc(-c3ccc(Cl)s3)cc2)c2ccc(-c3ccc(C(F)(F)F)cc3)cc2c1 | P2RY14 | ligand displacement in cells, flow cytometry |  |  | 2040 |
| Cn1cc(-c2ccnc3ccccc23)c(-c2ccccn2)n1 | TGFBR1 | enzyme activity, inhibitor, radiometric |  |  | 750 |
| O=C(O)c1cc(-c2ccc(-n3cc(CCO)nn3)cc2)c2ccc(-c3ccc(C(F)(F)F)cc3)cc2c1 | P2RY14 | ligand displacement in cells, flow cytometry |  |  | 153 |
| C#Cc1cnc(Nc2ccc(CO)nc2)nc1Nc1ccccc1S(C)(=O)=NC#N (stereo not shown) | IRAK4 | enzyme activity, inhibitor, radiometric |  |  | 3.99 |
